In ChEMBL document CHEMBL2311429, “Design, synthesis and crystallographic analysis of nitrile-based broad-spectrum peptidomimetic inhibitors for coronavirus 3C-like proteases” (Eur J Med Chem, 2013):
The source made the active and inactive calls. The calls are words filed in the database; no cut-off is given here.

Legend:
[1] = molecular target: Replicase polyprotein 1ab (Severe acute respiratory syndrome-related coronavirus, UniProt P0C6X7); assay: Inhibition of SARS coronavirus 3C-like protease pretreated for 5 mins before substrate addition by fluorimetry
[2] = Inhibition of […] bronchitis virus 3C-like protease pretreated for 5 mins before substrate addition by fluorimetry
Summary of the method: (§1)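 3CL protease (0.5-1 μM) preincubated 5 min with inhibitor (0.5-256 μM), then 35 μM fluorescent-protein substrate added; cleavage followed by fluorescence. IC50 from four-parameter logistic fit of activity versus inhibitor concentration.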

[3] = Inhibition of human coronavirus OC43 3C-like protease pretreated for 5 mins before substrate addition by fluorimetry; summary of the method: as §1
Caspase-3 (Homo sapiens) = molecular target: T1, Caspase-3 (Homo sapiens) (UniProt P42574); assay: Inhibition of caspase3 (unknown origin) using Ac-DEVD-pNA as substrate at 0.5 to 256 uM after 90 mins by spectrophotometry
T1 sequence (whole entry): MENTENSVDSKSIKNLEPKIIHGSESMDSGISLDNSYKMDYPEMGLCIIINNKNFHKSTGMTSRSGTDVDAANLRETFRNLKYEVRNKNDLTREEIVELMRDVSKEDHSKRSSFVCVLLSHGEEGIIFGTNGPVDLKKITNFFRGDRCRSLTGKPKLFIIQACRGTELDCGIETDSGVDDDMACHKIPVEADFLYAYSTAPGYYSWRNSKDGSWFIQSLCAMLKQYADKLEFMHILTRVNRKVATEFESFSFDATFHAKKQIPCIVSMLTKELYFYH

[4] = Inhibition of human coronavirus HKU1 3C-like protease pretreated for 5 mins before substrate addition by fluorimetry; summary of the method: as §1
[5] = Inhibition of human coronavirus […] 3C-like protease pretreated for 5 mins before substrate addition by fluorimetry; design: species or system Human coronavirus 229E; summary of the method: as §1

Compound	IC50 [1]	IC50 [2]	IC50 [3]	inhibition (Caspase-3 (Homo sapiens))	IC50 [4]	IC50 [5]
Cc1cc(C(=O)N[C@@H](C)C(=O)N[C@H](C(=O)N[C@@H](CC(C)C)C(=O)N[C@H](C#N)CCC(N)=O)C(C)C)no1	49000 nM					
CC(C)C[C@H](NC(=O)[C@@H](NC(=O)[C@H](C)NC(=O)[C@H](CO)NC(=O)[C@@H](NC(=O)OCc1ccccc1)[C@@H](C)O)C(C)C)C(=O)N[C@H](C#N)CCC(N)=O	39000 nM					
CC(C)C[C@H](NC(=O)[C@@H](NC(=O)[C@H](C)NC(=O)OCc1ccccc1)C(C)C)C(=O)N[C@H](C#N)CCC(N)=O		1300 nM	1300 nM	inactive	1300 nM	1300 nM
